In data set [1] the test system is Mus musculus. Nature of the data set: Toxicity in HBV infected 1.3.32 transgenic mouse liver assessed as serum alanine aminotransferase level at 5 mg/kg, iv after 24 hrs. The class given is organism-based. Also noted: dose 5 mg/kg, route intravenous. The conditions noted are these: in vivo. The method, boiled down:
(§1)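 Serum ALT was read spectrophotometrically with Infinity ALT reagent against enzyme standards. Mice were HBV 1.3.32 transgenic males, 8–12 weeks, HBeAg-matched, with 3–4 per group. They received a single i.v. injection in 0.9% NaCl/mannitol: 1 mg/kg sampled at 1, 2, 3 or 6 days, or 0.2, 1 or 5 mg/kg sampled at 24 h. Controls got diluent only.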

The subject of data set [2] is Hepatitis B virus. The conditions noted are these: Liver, 1 mg/kg.
For data set [3], the system named is Mus musculus. The experiment in a line: Toxicity in HBV infected 1.3.32 transgenic mouse liver assessed as hepatitis at 5 mg/kg, iv single dose after 24 hrs by rotine […] method. Type of data set: organism-based. Also noted: dose 5 mg/kg, route intravenous. The conditions noted are these: in vivo. The method, boiled down:
(§2)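 Male HBV 1.3.32 transgenic mice, 8–12 weeks, HBeAg-matched. Each got a single i.v. dose in saline/mannitol: 1 mg/kg examined at day 1, 2 or 6, or 0.2, 1.0 or 5.0 mg/kg examined at 24 h. Diluent-only animals served as controls. Livers from representative mice were fixed in zinc-buffered formalin, embedded in paraffin and stained with H&E for pathology.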

The subject of data set [4] is Hepatitis B virus. The conditions noted are these: Liver, 1 mg/kg. This is another data set of the same source.
Data set [5] has as its system Hepatitis B virus. Particulars: 5 mg/kg.
The subject of data set [6] is Mus musculus. Nature of the data set: Toxicity in HBV infected 1.3.32 transgenic mouse assessed as stress, ruffled fur at 5 mg/kg, iv after 24 hrs. Type of data set: organism-based. Also noted: dose 5 mg/kg, route intravenous. The conditions noted are these: in vivo.
In data set [7] the test system is Mus musculus. Nature of the data set: Toxicity in HBV infected 1.3.32 transgenic mouse assessed as labored breathing, hunched posture at 5 mg/kg, iv after 24 hrs. The conditions noted are these: in vivo. The class given is organism-based. Also noted: dose 5 mg/kg, route intravenous.
Data set [8] concerns Mus musculus. Nature of the data set: Toxicity in HBV infected 1.3.32 transgenic mouse liver assessed as hepatitis at 1 mg/kg, iv single dose after 1 day by rotine […] method. Particulars: in vivo, 24 h. Also noted: dose 1 mg/kg, route intravenous. Type of data set: organism-based. The essentials: as §2
In data set [9] the test system is Mus musculus. Nature of the data set: Toxicity in 1.3.32 transgenic mouse assessed as serum alanine aminotransferase level liver at 1 mg/kg, iv after 6 days […]. Type of data set: organism-based. Particulars: in vivo, 144 h. Also noted: dose 1 mg/kg, route intravenous.
In data set [10] the test system is Mus musculus. The experiment in a line: Toxicity in 1.3.32 transgenic mouse liver assessed as serum alanine aminotransferase level at 1 mg/kg, iv after 2 days. The class given is organism-based. The conditions noted are these: in vivo, 48 h. Also noted: dose 1 mg/kg, route intravenous. The method, boiled down: as §1
Data set [11] relates to Mus musculus. Nature of the data set: Toxicity in HBV infected 1.3.32 transgenic mouse liver assessed as hepatitis at 1 mg/kg, iv single dose after 2 days by rotine […] method. Type of data set: organism-based. Also noted: dose 1 mg/kg, route intravenous. The conditions noted are these: in vivo, 48 h. The essentials: as §2
Data set [12] deals with Mus musculus. The experiment in a line: Toxicity in HBV infected 1.3.32 transgenic mouse liver assessed as hepatitis at 0.2 mg/kg, iv single dose after 24 hrs by rotine […] method. Also noted: dose 0.2 mg/kg, route intravenous. The class given is organism-based. The conditions noted are these: in vivo. The method, boiled down:
as §2

The test system of data set [13] is Hepatitis B virus. The conditions noted are these: 0.2 mg/kg.
In data set [14] the test system is Hepatitis B virus. The experiment in a line: Antiviral activity against HBV infected in 1.3.32 transgenic mouse assessed as serum HBeAg level at 5 mg/kg, iv single dose after 24 hrs by ELISA. Type of data set: functional. The essentials: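 Serum HBeAg and HBsAg were measured by ELISA in HBV 1.3.32 transgenic mice (male, 8-12 wk) after one i.v. dose in 0.9% NaCl/mannitol. Values are relative to control mice given diluent. 3-4 mice per group; mean ± SEM; Student's t test.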

Data set [15] has as its system Hepatitis B virus. Particulars: 1 mg/kg.
Data set [16] relates to Hepatitis B virus. Particulars: 1 mg/kg. The source holds these as a separate data set.
The subject of data set [17] is Mus musculus. The experiment in a line: Toxicity in HBV infected 1.3.32 transgenic mouse liver assessed as hepatitis at 1 mg/kg, iv single dose after 6 days by rotine […] method. The class given is organism-based. Also noted: dose 1 mg/kg, route intravenous. The conditions noted are these: in vivo, 144 h. The essentials: as §2
The test system of data set [18] is Hepatitis B virus. The conditions noted are these: 1 mg/kg. This is another data set of the same source.

Activity and inhibition data for one compound are collected here from ChEMBL document CHEMBL1212793, “Bortezomib inhibits hepatitis B virus replication in transgenic mice” (Antimicrob Agents Chemother, 2010).

Activity calls are given as the source filed them. The rule behind the calls is not given here.

`CC(C)C[C@H](NC(=O)[C@H](Cc1ccccc1)NC(=O)c1cnccn1)B(O)O` [BORTEZOMIB]: the Activity entry in data set [1] was “Toxic”; in data set [3] it was “Non-toxic”; in [6], “Toxic”; in [7] it was “Toxic”; in data set [8], “Non-toxic”; in data set [9], “Non-toxic”. In addition, the Activity result in [10] was “Toxic”; in data set [11] it was “Non-toxic”; in data set [12], “Non-toxic”; in data set [14], 50%; in data set [17], “Non-toxic”. For the same compound, the inhibition entry in data set [2], in data set [4], in data set [5], in [15] and in [18] was “Active” throughout. Also, the inhibition result in data set [13] and in data set [16] was “inactive” throughout.
